Here are results for 16 compounds from ChEMBL document CHEMBL1143753, “Synthesis and antimicrobial activity of some new thiazolyl thiazolidine-2,4-dione derivatives” (2007).

For orientation: MIC means the least concentration at which growth counts as inhibited. A lower MIC goes with a more susceptible organism.

Common to all, as to assay type: functional
The subject of test [1] is Staphylococcus aureus. Nature of the test: Antibacterial activity against methicillin-resistant Staphylococcus aureus isolate after 24 hrs. The method in brief:
(§1)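 Compounds were dissolved in dimethylformamide/propyleneglycol (0.5:9.5) and serially diluted twofold in Mueller–Hinton broth at pH 7.4, from 100 down to 0.78. Inocula came from 24 h broth cultures grown at 37 °C, with a final inoculum of 10⁵ CFU/ml. Tubes were incubated for 24 h at 37 °C alongside inoculated-broth and solvent controls. The MIC was read as the last tube showing no growth.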

Test [2] has as its system Staphylococcus aureus. The test can be described thus: Antibacterial activity against methicillin-resistant Staphylococcus aureus ATCC 43300 after 24 hrs. The conditions noted are these: ATCC 43300, 24 h. Put shortly: as §1
The subject of the next test is Candida albicans. The test can be described thus: Antifungal activity against Candida albicans ATCC 10145 after 48 hrs. Conditions: ATCC 10145, 48 h. Put shortly: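 Yeast maintained in Sabouraud dextrose broth, 24 h at 25 °C; testing by twofold serial dilution in Sabouraud dextrose broth, pH 7.4, final inoculum 10⁴ CFU/ml. Compounds in dimethylformamide/propyleneglycol (0.5:9.5), diluted in medium from 100 to 0.78 (100, 50, 25, 12.5, 6.25, 3.12, 1.56, 0.78).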

Test [3] relates to Staphylococcus aureus. The test can be described thus: Antibacterial activity against Staphylococcus aureus ATCC 25923 after 24 hrs. The conditions noted are these: ATCC 25923, 24 h. Put shortly: as §1
The next test concerns Escherichia coli. Nature of the test: Antibacterial activity against Escherichia coli ATCC 23556 after 24 hrs. The conditions noted are these: ATCC 23556, 24 h. Put shortly: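 Twofold serial broth dilution in Mueller–Hinton broth, pH 7.4; compounds dissolved in dimethylformamide/propyleneglycol (0.5:9.5), diluted in medium from 100 down to 0.78 (100, 50, 25, 12.5, 6.25, 3.12, 1.56, 0.78). Inoculum 10⁵ CFU/ml from 24 h broth cultures. Incubated 24 h at 37 °C; MIC taken as last tube without growth. Inoculated broth-only tubes as controls.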

Molecules are shown by their SMILES. ≈ marks a conversion by molar mass, not a printed value.

Take `O=C(CN1C(=O)S/C(=C\c2sc(Cl)nc2Cl)C1=O)c1ccc([N+](=O)[O-])cc1`: the MIC in the test with Staphylococcus aureus [1] came out at 12.5 µg/mL (≈ 28.1 µM); against Staphylococcus aureus [2], 12.5 µg/mL (≈ 28.1 µM); with Candida albicans, 6.25 µg/mL (≈ 14.1 µM); with Staphylococcus aureus [3], 12.5 µg/mL (≈ 28.1 µM); with Escherichia coli, 25 µg/mL (≈ 56.3 µM).

With `Clc1ccc(COC(Cn2ccnc2)c2ccc(Cl)cc2Cl)c(Cl)c1` (stereo unspecified) [MICONAZOLE], the MIC with Staphylococcus aureus [2] is 6.25 µg/mL (≈ 15 µM); against Candida albicans it was 25 µg/mL (≈ 60.1 µM).

As to `O=C1S/C(=C\c2sc(Cl)nc2Cl)C(=O)N1Cc1ccc([N+](=O)[O-])cc1`, the MIC stood at 12.5 µg/mL (≈ 30 µM) in the test with Staphylococcus aureus [1]; 6.25 µg/mL (≈ 15 µM) in the test with Staphylococcus aureus [2]; 12.5 µg/mL (≈ 30 µM) against Candida albicans; 6.25 µg/mL (≈ 15 µM) against Staphylococcus aureus [3]; 25 µg/mL (≈ 60.1 µM) with Escherichia coli.

With `O=C(CN1C(=O)S/C(=C\c2sc(Cl)nc2Cl)C1=O)c1ccc(Cl)cc1`, the MIC against Staphylococcus aureus [1] turned out to be 6.25 µg/mL (≈ 14.4 µM); in the test with Staphylococcus aureus [2] it was 6.25 µg/mL (≈ 14.4 µM); in the test with Candida albicans it was 6.25 µg/mL (≈ 14.4 µM); against Staphylococcus aureus [3], 6.25 µg/mL (≈ 14.4 µM); with Escherichia coli, 25 µg/mL (≈ 57.6 µM).

On to `O=C1S/C(=C\c2sc(Cl)nc2Cl)C(=O)N1Cc1ccc(Br)cc1`, for which the MIC turned out to be 6.25 µg/mL (≈ 13.9 µM) against Staphylococcus aureus [1]; 12.5 µg/mL (≈ 27.8 µM) in the test with Staphylococcus aureus [2]; 6.25 µg/mL (≈ 13.9 µM) in the test with Candida albicans; 6.25 µg/mL (≈ 13.9 µM) in the test with Staphylococcus aureus [3]; 25 µg/mL (≈ 55.5 µM) in the test with Escherichia coli.

On to `O=C(CN1C(=O)S/C(=C/c2sc(Cl)nc2Cl)C1=O)c1ccc(Cl)cc1Cl`, for which the MIC in the test on Staphylococcus aureus [1] came to 12.5 µg/mL (≈ 26.7 µM); in the test with Staphylococcus aureus [2], 12.5 µg/mL (≈ 26.7 µM); against Candida albicans, 12.5 µg/mL (≈ 26.7 µM); against Staphylococcus aureus [3], 12.5 µg/mL (≈ 26.7 µM); in the test on Escherichia coli, 25 µg/mL (≈ 53.4 µM).

`O=C1S/C(=C\c2sc(Cl)nc2Cl)C(=O)N1Cc1ccc(Cl)cc1Cl`: the MIC against Staphylococcus aureus [1] amounted to 12.5 µg/mL (≈ 28.4 µM); against Staphylococcus aureus [2], 12.5 µg/mL (≈ 28.4 µM); against Candida albicans it was 6.25 µg/mL (≈ 14.2 µM); against Staphylococcus aureus [3] it was 12.5 µg/mL (≈ 28.4 µM); with Escherichia coli, 25 µg/mL (≈ 56.8 µM).

For the compound `O=C(CN1C(=O)S/C(=C\c2sc(Cl)nc2Cl)C1=O)c1ccc(Cl)cc1Cl`, the MIC was determined as 12.5 µg/mL (≈ 26.7 µM) in the test with Staphylococcus aureus [1]; 12.5 µg/mL (≈ 26.7 µM) in the test with Staphylococcus aureus [2]; 12.5 µg/mL (≈ 26.7 µM) in the test with Candida albicans; 12.5 µg/mL (≈ 26.7 µM) with Staphylococcus aureus [3]; 25 µg/mL (≈ 53.4 µM) in the test on Escherichia coli.

Take `O=C(CN1C(=O)S/C(=C/c2sc(Cl)nc2Cl)C1=O)c1ccc(Cl)cc1`: the MIC with Staphylococcus aureus [1] was 6.25 µg/mL (≈ 14.4 µM); in the test with Staphylococcus aureus [2] it was 12.5 µg/mL (≈ 28.8 µM); in the test with Candida albicans, 6.25 µg/mL (≈ 14.4 µM); against Staphylococcus aureus [3], 12.5 µg/mL (≈ 28.8 µM); with Escherichia coli it was 50 µg/mL (≈ 115 µM).

Turning to `O=C1S/C(=C\c2sc(Cl)nc2Cl)C(=O)N1Cc1ccc(Cl)cc1`, the MIC was 6.25 µg/mL (≈ 15.4 µM) in the test on Staphylococcus aureus [1]; 6.25 µg/mL (≈ 15.4 µM) with Staphylococcus aureus [2]; 6.25 µg/mL (≈ 15.4 µM) against Candida albicans; 6.25 µg/mL (≈ 15.4 µM) in the test with Staphylococcus aureus [3]; 25 µg/mL (≈ 61.6 µM) against Escherichia coli.

For `O=C1S/C(=C\c2sc(Cl)nc2Cl)C(=O)N1Cc1ccc(F)cc1`, the MIC turned out to be 6.25 µg/mL (≈ 16.1 µM) with Staphylococcus aureus [1]; 6.25 µg/mL (≈ 16.1 µM) in the test on Staphylococcus aureus [2]; 12.5 µg/mL (≈ 32.1 µM) against Candida albicans; 6.25 µg/mL (≈ 16.1 µM) against Staphylococcus aureus [3]; 25 µg/mL (≈ 64.2 µM) in the test with Escherichia coli.

Turning to `O=C(CN1C(=O)S/C(=C\c2sc(Cl)nc2Cl)C1=O)c1ccccc1`, the MIC in the test on Staphylococcus aureus [1] came out at 6.25 µg/mL (≈ 15.7 µM); against Staphylococcus aureus [2], 6.25 µg/mL (≈ 15.7 µM); in the test with Candida albicans, 12.5 µg/mL (≈ 31.3 µM); in the test with Staphylococcus aureus [3], 6.25 µg/mL (≈ 15.7 µM); against Escherichia coli it was 25 µg/mL (≈ 62.6 µM).

For the compound `O=C1S/C(=C\c2sc(Cl)nc2Cl)C(=O)N1Cc1ccccc1`, the MIC turned out to be 12.5 µg/mL (≈ 33.7 µM) in the test on Staphylococcus aureus [1]; 6.25 µg/mL (≈ 16.8 µM) in the test on Staphylococcus aureus [2]; 6.25 µg/mL (≈ 16.8 µM) against Candida albicans; 12.5 µg/mL (≈ 33.7 µM) against Staphylococcus aureus [3]; 25 µg/mL (≈ 67.3 µM) in the test with Escherichia coli.

For the compound `O=C(CN1C(=O)S/C(=C\c2sc(Cl)nc2Cl)C1=O)c1ccc(Br)cc1`, the MIC in the test on Staphylococcus aureus [1] is 12.5 µg/mL (≈ 26.1 µM); in the test with Staphylococcus aureus [2] it was 6.25 µg/mL (≈ 13.1 µM); against Candida albicans, 6.25 µg/mL (≈ 13.1 µM); in the test on Staphylococcus aureus [3], 12.5 µg/mL (≈ 26.1 µM); with Escherichia coli, 6.25 µg/mL (≈ 13.1 µM).

On to `CC1(C)S[C@@H]2[C@H](NC(=O)[C@H](N)c3ccccc3)C(=O)N2[C@H]1C(=O)O` [AMPICILLIN], for which the MIC against Staphylococcus aureus [1] was 1.56 µg/mL (≈ 4.46 µM); in the test on Staphylococcus aureus [2] it was 1.56 µg/mL (≈ 4.46 µM); in the test with Staphylococcus aureus [3] it was 6.25 µg/mL (≈ 17.9 µM); against Escherichia coli, 25 µg/mL (≈ 71.5 µM).

For `O=C(CN1C(=O)S/C(=C\c2sc(Cl)nc2Cl)C1=O)c1ccc(F)cc1`, the MIC against Staphylococcus aureus [1] worked out at 6.25 µg/mL (≈ 15 µM); against Staphylococcus aureus [2] it was 6.25 µg/mL (≈ 15 µM); in the test on Candida albicans it was 12.5 µg/mL (≈ 30 µM); in the test with Staphylococcus aureus [3] it was 6.25 µg/mL (≈ 15 µM); in the test with Escherichia coli, 6.25 µg/mL (≈ 15 µM).
